Laboratory results taken from ChEMBL document CHEMBL4321868, “Scaffold Simplification Strategy Leads to a Novel Generation of Dual Human Immunodeficiency Virus and Enterovirus-A71 Entry Inhibitors” (J Med Chem, 2020).
The source made the active and inactive calls. No cut-off for these calls is given here.

Key:
[1] = test system: RD; experiment: Cytotoxicity against human RD cells assessed as induction of cell morphological changes; type: cell-based
[2] = test system: Human immunodeficiency virus 1; experiment: Antiviral activity against HIV1 NL4.3 infected in human MT4 cells assessed as reduction in virus-induced cytopathic effect preincubated for 30 mins followed by viral infection and measured after 5 days by MTS assay; type: functional, organism-based; settings: Human immunodeficiency virus 1, NL4.3, MT4
[3] = test system: Human immunodeficiency virus 2; experiment: Antiviral activity against HIV-2 ROD infected in human MT4 cells assessed as reduction in virus-induced cytopathic effect preincubated for 30 mins followed by viral infection and measured after 5 days by MTS assay; settings: Human immunodeficiency virus 2, ISOLATE ROD
[4] = test system: Enterovirus A71; experiment: Antiviral activity against Enterovirus A71 genotype C4 TW/1956/05 infected in human RD cells assessed as reduction in virus-induced cytopathic effect preincubated for 1 day followed by viral infection and measured after 3 days by MTS/PMS method; type: functional, organism-based; settings: Enterovirus A, genotype C4 TW/1956/05, RD
Procedure, shortened: (§1)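 RD cells seeded in 96-well plates; next day serial compound dilutions plus virus at low MOI added. Incubation at 37 °C, 5% CO₂ until full CPE in untreated infected controls (3 days). CC50 from uninfected treated cells in the same setup; SI = CC50/EC50.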

[5] = Selectivity index, ratio of CC50 for human MT4 cells to EC50 for HIV-1 NL4.3 infected in human MT4 cells
[6] = test system: Enterovirus A71; experiment: Antiviral activity against Enterovirus A 71 BrCr harboring VP1 S184T mutant infected in human RD cells assessed as reduction in virus-induced cytopathic effect preincubated for 1 day followed by viral infection and measured after 3 days by MTS/PMS method; type: functional, organism-based, strain BRCR
[7] = test system: Enterovirus A71; experiment: Antiviral activity against Enterovirus A71 genotype C2 H08300 461812 infected in human RD cells assessed as reduction in virus-induced cytopathic effect preincubated for 1 day followed by viral infection and measured after 3 days by MTS/PMS method; type: functional, organism-based; settings: Enterovirus A, genotype C2 H08300 461812, RD; procedure, shortened: as §1
[8] = test system: Enterovirus A71; experiment: Antiviral activity against Enterovirus A71 genotype C2 H08300 461812 infected in human RD cells assessed as reduction in virus-induced cell death preincubated for 1 day followed by viral infection and measured after 3 days by microscopic analysis; type: functional; set-up: scale not given: the % may be the effect or the level left
Procedure, shortened: (§2)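 RD cells were seeded in 96-well plates and infected the next day at low MOI, with serial compound dilutions added at the same time. Plates were incubated at 37 °C, 5% CO2 for 3 days, until untreated infected controls died. Cell death was quantified by MTS/PMS and EC50 calculated from dose-response curves. Values come from more than 2 dose-response curves across more than 1 experiment, with microscopic quality control.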

[9] = test system: Enterovirus A71; experiment: Antiviral activity against Enterovirus A71 genotype B2 11316 infected in human RD cells assessed as reduction in virus-induced cytopathic effect preincubated for 1 day followed by viral infection and measured after 3 days by MTS/PMS method; type: functional, organism-based; settings: Enterovirus A, genotype B2 11316, RD; procedure, shortened: as §1
[10] = test system: Enterovirus A71; experiment: Antiviral activity against Enterovirus A71 genotype B2 11316 infected in human RD cells assessed as reduction in virus-induced cell death preincubated for 1 day followed by viral infection and measured after 3 days by microscopic analysis; type: functional; set-up: scale not given: the % may be the effect or the level left; procedure, shortened: as §2
[11] = test system: Enterovirus A71; experiment: Antiviral activity against Enterovirus A 71 BrCr infected in human RD cells assessed as reduction in virus-induced cell death preincubated for 1 day followed by viral infection and measured after 3 days by microscopic analysis; type: functional, strain BRCR; set-up: scale not given: the % may be the effect or the level left; procedure, shortened: as §2
[12] = test system: Enterovirus A71; experiment: Antiviral activity against Enterovirus A71 genotype B5 TW/70902/08 infected in human RD cells assessed as reduction in virus-induced cytopathic effect preincubated for 1 day followed by viral infection and measured after 3 days by MTS/PMS method; type: functional, organism-based; settings: Enterovirus A, genotype B5 TW/70902/08, RD; procedure, shortened: as §1
[13] = Cytotoxicity against human MT4 cells assessed as reduction in cell viability measured after 5 days by MTS/PES assay; type: cell-based
Procedure, shortened: (§3)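 MT-4 cells (RPMI-1640, 10% FCS, 1% L-glutamine) pre-incubated 30 min at 37 °C with compound, then infected with HIV-1 NL4.3 or HIV-2 ROD according to stock TCID50. After 5 days, CPE scored microscopically and viability read by MTS/PES at A490 to derive EC50; cytotoxicity measured by MTS/PES at 5 days in the same cells. SI = CC50/EC50. Mean ± S.D. of at least 3 experiments.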

[14] = test system: Enterovirus A71; experiment: Antiviral activity against Enterovirus A71 genotype B5 TW/70902/08 infected in human RD cells assessed as reduction in virus-induced cell death preincubated for 1 day followed by viral infection and measured after 3 days by […]; type: functional; set-up: scale not given: the % may be the effect or the level left; procedure, shortened: as §2
[15] = test system: Enterovirus A71; experiment: Antiviral activity against Enterovirus A 71 BrCr harboring VP1 P246S mutant infected in human RD cells assessed as reduction in virus-induced cytopathic effect preincubated for 1 day followed by viral infection and measured after 3 days by MTS/PMS method; type: functional, organism-based, strain BRCR
[16] = Selectivity index, ratio of CC50 for human MT4 cells to EC50 for HIV1 NL4.3 infected in human MT4 cells; type: toxicity, cell-based; settings: read-out: Ratio CC50/EC50; procedure, shortened: as §3
[17] = test system: RD; experiment: Cytotoxicity against human RD cells assessed as adverse effect on cell; type: cell-based
[18] = test system: Enterovirus A71; experiment: Antiviral activity against Enterovirus A 71 BrCr infected in human RD cells assessed as reduction in virus-induced cytopathic effect preincubated for 1 day followed by viral infection and measured after 3 days by MTS/PMS method; type: functional, organism-based; settings: strain BRCR
Procedure, shortened: as §1, with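 “days). Viability read by MTS/PMS; EC50 as 50% inhibition of virus-induced death from dose-response curves.” for “days).”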

[19] = test system: Enterovirus A71; experiment: Antiviral activity against Enterovirus A 71 BrCr harboring VP1 S184T/P246S mutant infected in human RD cells assessed as reduction in virus-induced cytopathic effect preincubated for 1 day followed by viral infection and measured after 3 days by MTS/PMS method; type: functional, organism-based, strain BRCR
[20] = test system: Enterovirus A71; experiment: Antiviral activity against Enterovirus A71 genotype C4 TW/1956/05 infected in human RD cells assessed as reduction in virus-induced cell death preincubated for 1 day followed by viral infection and measured after 3 days by microscopic analysis; type: functional; set-up: scale not given: the % may be the effect or the level left; procedure, shortened: as §2
[21] = target: Human immunodeficiency virus type 1 reverse transcriptase (Human immunodeficiency virus 1) (UniProt Q72547); settings: 3B, MT4, 12 uM
[22] = Selectivity ratio of EC50 for Enterovirus A 71 BrCr infected in human RD cells to EC50 for Enterovirus A 71 genotype B2 11316 infected in human RD cells; type: functional
[23] = Selectivity index, ratio of CC50 for human RD cells to EC50 for Enterovirus A71 BrCr infected in human RD cells; type: toxicity, cell-based; settings: read-out: Ratio CC50/EC50; procedure, shortened: as §1
[24] = Selectivity ratio of EC50 for Enterovirus A 71 BrCr infected in human RD cells to EC50 for Enterovirus A 71 genotype C4 TW/1956/05 infected in human RD cells; type: functional

For `O=C(CCC(CCC(=O)N[C@H](Cc1c[nH]c2ccccc12)C(=O)O)(CCC(=O)N[C@H](Cc1c[nH]c2ccccc12)C(=O)O)NC(=O)CCOCC(COCCC(=O)NC(CCC(=O)N[C@H](Cc1c[nH]c2ccccc12)C(=O)O)(CCC(=O)N[C@H](Cc1c[nH]c2ccccc12)C(=O)O)CCC(=O)N[C@H](Cc1c[nH]c2ccccc12)C(=O)O)(COCCC(=O)NC(CCC(=O)N[C@H](Cc1c[nH]c2ccccc12)C(=O)O)(CCC(=O)N[C@H](Cc1c[nH]c2ccccc12)C(=O)O)CCC(=O)N[C@H](Cc1c[nH]c2ccccc12)C(=O)O)COCCC(=O)NC(CCC(=O)N[C@H](Cc1c[nH]c2ccccc12)C(=O)O)(CCC(=O)N[C@H](Cc1c[nH]c2ccccc12)C(=O)O)CCC(=O)N[C@H](Cc1c[nH]c2ccccc12)C(=O)O)N[C@H](Cc1c[nH]c2ccccc12)C(=O)O`, the Activity [1] was “Non-Toxic”, the EC50 [2] was 2300 nM and the EC50 [3] was 6600 nM. For the same compound, the EC50 [4] was 0.2 nM, the selectivity ratio [5] was greater than 43 and the EC50 [6] was 1990 nM. It also gave an EC50 [7] of 1.1 nM, an Activity [8] of 100% and an EC50 [9] of 0.4 nM. For the same compound, the Activity [10] was 100%, the Activity [11] was 100% and the EC50 [12] was 0.2 nM. It also gave a CC50 at 120 h [13] greater than 100000 nM, an Activity [14] of 100% and an EC50 [15] of 4710 nM. For the same compound, the selectivity ratio [16] was greater than 43, the Activity [17] was “Non-Toxic” and the EC50 [18] was 280 to 300 nM. For the same compound, the EC90 [18] was 500 nM, the EC50 [19] was 8930 nM and the Activity [20] was 100%.

In the case of `Cc1cn([C@H]2C[C@H](N=[N+]=[N-])[C@@H](CO)O2)c(=O)[nH]c1=O`, the inhibition [21] is reported as “Active”.

For `O=C(CCOCC(COCCC(=O)NC(Cc1c(-c2cccc(C(=O)O)c2)[nH]c2ccccc12)C(=O)O)(COCCC(=O)NC(Cc1c(-c2cccc(C(=O)O)c2)[nH]c2ccccc12)C(=O)O)COCCC(=O)NC(Cc1c(-c2cccc(C(=O)O)c2)[nH]c2ccccc12)C(=O)O)NC(Cc1c(-c2cccc(C(=O)O)c2)[nH]c2ccccc12)C(=O)O` (stereo not drawn), the “Ratio EC50” value [22] was 4, the Activity [1] was “Non-Toxic” and the EC50 [2] was 2000 nM. It also gave an EC50 [3] of 760 nM, an EC50 [4] of 2 nM and a selectivity ratio [5] greater than 50. For the same compound, the EC50 [7] was 7.3 nM, the Activity [8] was 100% and the EC50 [9] was 52 nM. It also gave an Activity [10] of 100%, a selectivity ratio [23] greater than 336 and an Activity [11] of 100%. The EC50 [12] was 18 nM, the “Ratio EC50” value [24] was 88 and the CC50 at 120 h [13] was greater than 100000 nM. The Activity [14] was 100%, the selectivity ratio [16] was greater than 50 and the Activity [17] was “Non-Toxic”. It also gave an EC50 [18] of 175 to 190 nM, an EC90 [18] of 300 nM and an Activity [20] of 100%.
